Measurements from different studies.
Protocols differ between the studies behind these lines.
Target: Cyclin-dependent kinase 3 (CDK3, Homo sapiens, UniProt Q00526)

SMILES	test	setting	remaining binding [%]
Cc1c(NC(=O)c2cc(C(N)=O)nc3cc(F)ccc23)c(C(F)(F)F)nn1Cc1ccc(C#N)cc1	cell-free assay, competition with immobilised ligand	1 µM	95
CNC(=O)[C@@H]1CC[C@@H](n2c(-c3ccc4cnccc4c3)nc3ccc(C(=O)NCc4cccc(C(N)=O)c4)cc32)C1	binding, competition with immobilised ligand	1 µM	89
O=C(c1ccc(Nc2ncc(Cl)c(-c3cc4ccccc4s3)n2)cc1)N1CCC(N2CCCC2)CC1	binding, competition with immobilised ligand	1 µM	48
CN(C)c1nccc(-c2cnn3ncccc23)n1	binding	1 µM	78
c1cncc(-c2cccc(Nc3nccc(NC4CCCCC4)n3)c2)c1	binding, competition with immobilised ligand	10 µM	76
c1cnn2ncc(-c3ccnc(N4CCC45COC5)n3)c2c1	binding	1 µM	74
FC(F)(F)Oc1cccc(-c2cnc3ccc(-c4ccncc4)nn23)c1	cell-free assay, competition with immobilised ligand	5 µM	79
CCCOc1ccc([C@H]2[C@H](C(=O)O)[C@@H](c3ccc4c(c3)OCO4)CN2CC(=O)Nc2c(CC)cccc2CC)cc1	cell-free assay, competition with immobilised ligand	1 µM	95
O=C(Nc1c[nH]nc1C(=O)NC1CCNCC1)c1cc(F)cc(F)c1	binding, competition with immobilised ligand	1 µM	91
CN(CCCC(F)(F)F)c1nccc(-c2cnn3ncccc23)n1	binding	1 µM	100
CCS(=O)(=O)c1cc2cc(C[C@](O)(CC(C)(C)c3ccc(F)cc3C(N)=O)C(F)(F)F)[nH]c2cn1	cell-free assay, competition with immobilised ligand	1 µM	100
N[C@@H]1CCN(c2nccc(-c3cnn4ncccc34)n2)C1	binding	1 µM	100
O=C(c1ccc(Nc2ncc(Cl)c(-c3ccc(Cl)s3)n2)cc1)N1CCC(N2CCCC2)CC1	binding, competition with immobilised ligand	1 µM	47
C[C@@H]1CN(c2ccc3ncc(-c4ccc5[nH]nc(C6CC6)c5c4)n3n2)C[C@H](C)O1	binding, competition with immobilised ligand	50 nM	100
O=C1CCc2cc(Nc3cc(OC4CCOCC4)c([N+](=O)[O-])cc3Cl)ccc2N1	cell-free assay, competition with immobilised ligand	1 µM	100
CN(C)c1nccc(-c2cnc3ncccn23)n1	binding	1 µM	79
CCC(=O)N[C@H]1CC[C@@H](C(=O)N(C)c2ccc(-c3nc4ccccc4o3)cc2)C1	cell-free assay, competition with immobilised ligand	1 µM	98
COc1cnc(Nc2cccc(S(N)(=O)=O)c2)nc1N1CCN(c2ccccc2)C(=O)C1	binding, competition with immobilised ligand	1 µM	99
O=C(NCCCN1CCOCC1)c1ccc(Nc2nccc(-c3cc4ccccc4s3)n2)cc1	binding, competition with immobilised ligand	1 µM	95
C[C@H](c1cccc(C#N)c1)n1cc(Cl)cc(C(N)=O)c1=N	cell-free assay, competition with immobilised ligand	1 µM	100
F[C@@H]1CCN(c2nccc(-c3cnn4ncccc34)n2)C1	binding	1 µM	100
